Results reported in ChEMBL document CHEMBL1127491, “Sulfinosine congeners: synthesis and antitumor activity in mice of certain N9-alkylpurines and purine ribonucleosides” (J Med Chem, 1994).

Tests used:
Mus musculus [1] = experiment: Maximum soluble dosage which induces toxicity in mice when administered intraperitoneally was determined; assay type: organism-based; conditions: in vivo, ip
Outline: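 Drug was solubilized just before use and given as a single ip bolus at 0.01 mL/g, 24 h after ip inoculation of 1 x 10^6 L1210 cells in BD2F1 mice. This gave a dose 10 times the solubility (mg/mL) in mg/kg. Deaths were assigned to compound toxicity or leukemia by temporal pattern of death and necropsy findings.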

L1210 = experiment: Percentage of viable L1210 leukemia cells killed by single treatment with the compound; assay type: ADME, cell-based; conditions: mouse
Mus musculus [2] = species on record: Mus musculus; experiment: Antileukemic activity in BD2F1 mice inoculated with 1 x 10E6 L1210 cells.; assay type: functional
Outline: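 BD2F1 mice were inoculated ip on day 0 with 1 x 10^6 L1210 cells and given one ip bolus 24 h later (0.01 mL/g; water or Me2SO vehicle; dose 10x solubility in mg/mL, lowered if lethally toxic). Controls got saline. Six mice per group. %T/C = mean treated life span / mean control life span x 100, pooled over four studies with 10 controls each.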

| Structure (SMILES) | Dosage (Mus musculus [1]) [mg/kg] | Cells killed (L1210) [%] | T/C (Mus musculus [2]) [%] |
| --- | --- | --- | --- |
| CCCCCn1cnc2c([S+](N)[O-])ncnc21 (stereo not drawn) | 480 | 90 | 134 |
| CCCCCn1cnc2c([S+](N)[O-])nc(N)nc21 (stereo not drawn) | 106 | 72 | 117 |
| CCCCCn1cnc2c(S)ncnc21 | 41 | 91 | 141 |
| CSc1nc(N)nc2c1ncn2[C@H]1C[C@H](O)[C@@H](CO)O1 | 800 |  |  |
| CCCCCn1cnc2c(S)nc(N)nc21 | 40 | 92 | 149 |
| CCCCCn1cnc2c(SN)nc(N)nc21 | 47 | 70 | 118 |
| CCCCCCn1cnc2c([S+](N)[O-])ncnc21 (stereo not drawn) | 800 |  |  |
| CSc1nc(N)nc2c1ncn2[C@@H]1O[C@H](CO)[C@@H](O)[C@H]1O | 37 | 0 | 98 |
| CCCCCCn1cnc2c([S+](N)[O-])nc(N)nc21 (stereo not drawn) | 460 | 93 | 121 |
| CS(=O)(=O)c1nc(N)nc2c1ncn2[C@H]1C[C@H](O)[C@@H](CO)O1 | 800 |  |  |
| C[S+]([O-])c1nc(N)nc2c1ncn2[C@H]1C[C@H](O)[C@@H](CO)O1 (stereo partly drawn) | 800 |  |  |
| C[S+]([O-])c1nc(N)nc2c1ncn2C1O[C@H](CO)[C@@H](O)[C@H]1O (stereo partly drawn) | 480 | 71 | 114 |
| Nc1nc([S+]([O-])Cc2ccccc2)c2ncn(C3O[C@H](CO)[C@@H](O)[C@H]3O)c2n1 (stereo partly drawn) | 37 | 97 | 137 |
| Nc1nc(S(=O)(=O)Cc2ccccc2)c2ncn(C3O[C@H](CO)[C@@H](O)[C@H]3O)c2n1 (stereo partly drawn) | 104 | 76 | 115 |
| Nc1nc([S+](N)[O-])c2ncn(CCCCCCO)c2n1 (stereo not drawn) | 39 | 96 | 139 |
| Nc1nc([S+](N)[O-])c2ncn(C3O[C@H](CO)[C@@H](O)[C@H]3O)c2n1 (stereo partly drawn) | 173 | 99.8 | 167 |
| CCCCCCn1cnc2c(SN)ncnc21 | 410 | 75 | 116 |
| NSc1nc(N)nc2c1ncn2C1O[C@H](CO)[C@@H](O)[C@H]1O (stereo partly drawn) | 22 | 99.8 | 170 |
| CCCCCCn1cnc2c(SN)nc(N)nc21 | 105 | 87 | 119 |
| CCCCCCn1cnc2c(S)nc(N)nc21 | 110 | 72 | 118 |
| CS(=O)(=O)c1nc(N)nc2c1ncn2C1O[C@H](CO)[C@@H](O)[C@H]1O (stereo partly drawn) | 104 | 0 | 96 |
| CCCCCCn1cnc2c(S)ncnc21 | 44 | 87 | 147 |
